Measured values: ChEMBL document CHEMBL4014269, “Antibacterial and Hypoglycemic Diterpenoids from Salvia chamaedryoides” (J Nat Prod, 2017)
Converted amounts (≈) assume the structure as drawn. The source made the active and inactive calls. No cut-off for these calls is given here.

Tests used:
[1] = target: Alpha-amylase (Sus scrofa); assay: Inhibition of alpha-amylase (hog pancreas) using starch as substrate preincubated for 10 mins followed by substrate addition measured after 10 mins by dinitrosalicylic acid color reagent based assay
[2] = target: alpha-glucosidase (Saccharomyces cerevisiae); assay: Inhibition of alpha-glucosidase (Saccharomyces cerevisiae) using 4-nitrophenyl alpha-D-glucopyranoside as substrate after 10 mins
Nakaseomyces glabratus = assay: Antifungal activity against Candida glabrata isolate MB 8 after 48 hrs by microdilution assay; assay type: functional
Procedure, shortened: (§1)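 Clinical isolates from various clinical specimens, identified by standard procedures and kept in a hospital microbiology laboratory collection. The MIC was read by broth microdilution, following a method described in earlier work.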

Enterococcus faecium [3] = assay: Antibacterial activity against vancomycin-resistant Enterococcus faecium isolate MB 2 after 24 hrs by microdilution assay; assay type: functional; conditions: isolate MB 2, 24 h
Procedure, shortened: as §1

Moraxella catarrhalis = assay: Antibacterial activity against Moraxella catarrhalis isolate MB 15 after 24 hrs by microdilution assay; assay type: functional
Procedure, shortened: as §1

Enterococcus faecium [4] = assay: Antibacterial activity against vancomycin-resistant Enterococcus faecium isolate MB 23 after 24 hrs by microdilution assay; assay type: functional; conditions: isolate MB 23, 24 h
Procedure, shortened: as §1

[5] = test system: Staphylococcus epidermidis; assay: Antibacterial activity against methicillin-resistant Staphylococcus epidermidis isolate MB 20 after 24 hrs by microdilution assay; assay type: functional; conditions: isolate MB 20, 24 h
Procedure, shortened: as §1

[6] = test system: Staphylococcus epidermidis; assay: Antibacterial activity against methicillin-resistant Staphylococcus epidermidis isolate MB 64 after 24 hrs by microdilution assay; assay type: functional; conditions: isolate MB 64, 24 h
Procedure, shortened: as §1

[7] = test system: Staphylococcus epidermidis; assay: Antibacterial activity against methicillin-resistant Staphylococcus epidermidis isolate MB 26 after 24 hrs by microdilution assay; assay type: functional; conditions: isolate MB 26, 24 h
Procedure, shortened: as §1

Proteus mirabilis = assay: Antibacterial activity against Proteus mirabilis isolate MB 14 after 24 hrs by microdilution assay; assay type: functional
Procedure, shortened: as §1

Enterococcus faecalis [8] = assay: Antibacterial activity against Enterococcus faecalis isolate MB 3 after 24 hrs by microdilution assay; assay type: functional; conditions: isolate MB 3, 24 h
Procedure, shortened: (§2)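 Clinical isolates from a hospital microbiology collection, identified by standard procedures; MICs by broth microdilution.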

Candida albicans = assay: Antifungal activity against Candida albicans isolate MB 31 after 48 hrs by microdilution assay; assay type: functional
Procedure, shortened: as §1

Staphylococcus aureus [9] = assay: Antibacterial activity against methicillin-resistant Staphylococcus aureus isolate MB 9 after 24 hrs by microdilution assay; assay type: functional; conditions: isolate MB 9, 24 h
Procedure, shortened: as §1

[10] = test system: Staphylococcus epidermidis; assay: Antibacterial activity against methicillin-sensitive Staphylococcus epidermidis isolate MB 65 after 24 hrs by microdilution assay; assay type: functional; conditions: isolate MB 65, 24 h
Procedure, shortened: as §2

Klebsiella pneumoniae = assay: Antibacterial activity against Klebsiella pneumoniae isolate MB 11 after 24 hrs by microdilution assay; assay type: functional
Procedure, shortened: as §1

Staphylococcus aureus [11] = assay: Antibacterial activity against methicillin-resistant Staphylococcus aureus isolate MB 10 after 24 hrs by microdilution assay; assay type: functional; conditions: isolate MB 10, 24 h
Procedure, shortened: as §1

Enterococcus faecium [12] = assay: Antibacterial activity against vancomycin-resistant Enterococcus faecium isolate MB 50 after 24 hrs by microdilution assay; assay type: functional; conditions: isolate MB 50, 24 h
Procedure, shortened: as §1

Escherichia coli = assay: Antibacterial activity against Escherichia coli isolate MB 123 after 24 hrs by microdilution assay; assay type: functional
Procedure, shortened: as §1

Enterococcus faecalis [13] = assay: Antibacterial activity against vancomycin-resistant Enterococcus faecalis isolate MB 49 after 24 hrs by microdilution assay; assay type: functional; conditions: isolate MB 49, 24 h
Procedure, shortened: as §1

Staphylococcus aureus [14] = assay: Antibacterial activity against methicillin-sensitive Staphylococcus aureus isolate MB 21 after 24 hrs by microdilution assay; assay type: functional; conditions: isolate MB 21, 24 h
Procedure, shortened: as §2

Staphylococcus aureus [15] = assay: Antibacterial activity against methicillin-resistant Staphylococcus aureus isolate MB 18 after 24 hrs by microdilution assay; assay type: functional; conditions: isolate MB 18, 24 h
Procedure, shortened: as §1

Enterococcus faecium [16] = assay: Antibacterial activity against Enterococcus faecium isolate MB 55 after 24 hrs by microdilution assay; assay type: functional; conditions: isolate MB 55, 24 h
Procedure, shortened: as §1

Enterococcus faecalis [17] = assay: Antibacterial activity against vancomycin-resistant Enterococcus faecalis isolate MB 1 after 24 hrs by microdilution assay; assay type: functional; conditions: isolate MB 1, 24 h
Procedure, shortened: as §1

Enterococcus faecalis [18] = assay: Antibacterial activity against vancomycin-resistant Enterococcus faecalis isolate MB 51 after 24 hrs by microdilution assay; assay type: functional; conditions: isolate MB 51, 24 h
Procedure, shortened: as §1

SMILES	Activity (Nakaseomyces glabratus)	MIC (Enterococcus faecium [3])	Activity (Moraxella catarrhalis)	MIC (Enterococcus faecium [4])	MIC [5]	MIC [6]	MIC [7]	Activity (Proteus mirabilis)	MIC (Enterococcus faecalis [8])	Activity (Candida albicans)	MIC (Staphylococcus aureus [9])	MIC [10]	Activity (Klebsiella pneumoniae)	MIC (Staphylococcus aureus [11])	MIC (Enterococcus faecium [12])	Activity (Escherichia coli)	MIC (Enterococcus faecalis [13])	MIC (Staphylococcus aureus [14])	MIC (Staphylococcus aureus [15])	MIC (Enterococcus faecium [16])	other results
C[C@]12C[C@H](c3ccoc3)OC(=O)[C@@]1(O)[C@@H](O)C[C@@]13COC(=O)C1=CC[C@@H](O)[C@@H]32																					IC50 [1]: 238.1 µg/mL (≈ 610 µM); IC50 [2]: 113.2 µg/mL (≈ 290 µM)
CC(=O)O[C@H](C[C@@]1(C)[C@H](C)[C@H](O[C@@H]2O[C@H](CO)[C@@H](O)C(=O)[C@H]2O)C[C@@]23COC(=O)C2=CCC[C@@H]31)c1ccoc1	inactive	234 µM (≈ 128 µg/mL)	inactive	> 128 µg/mL	> 128 µg/mL	> 128 µg/mL	> 128 µg/mL	inactive	117 µM	inactive	> 128 µg/mL	> 128 µg/mL	inactive	> 128 µg/mL	234 µM	inactive	234 µM	> 128 µg/mL	> 128 µg/mL	> 128 µg/mL	MIC (Enterococcus faecalis [17]): 234 µM; MIC (Enterococcus faecalis [18]): 117 µM
C[C@]12C[C@H](c3ccoc3)OC(=O)[C@@]1(O)[C@H](O)C[C@@]13COC(=O)C1=CCC[C@@H]32	inactive	342 µM (≈ 128 µg/mL)	inactive	342 µM	> 128 µg/mL	> 128 µg/mL	> 128 µg/mL	inactive	> 128 µg/mL	inactive	> 128 µg/mL	> 128 µg/mL	inactive	> 128 µg/mL	> 128 µg/mL	inactive	> 128 µg/mL	> 128 µg/mL	> 128 µg/mL	342 µM	MIC (Enterococcus faecalis [17]): > 128 µg/mL; MIC (Enterococcus faecalis [18]): > 128 µg/mL
C[C@@]12/C=C/C=C\C3=C(COC3=O)C[C@@H](O)[C@H]1C(=O)O[C@@H](c1ccoc1)C2	inactive	89.9 µM (≈ 32 µg/mL)	inactive	180 µM	> 128 µg/mL	> 128 µg/mL	> 128 µg/mL	inactive	89.9 µM	inactive	> 128 µg/mL	> 128 µg/mL	inactive	> 128 µg/mL	180 µM	inactive	180 µM	> 128 µg/mL	> 128 µg/mL	89.9 µM	MIC (Enterococcus faecalis [17]): 180 µM; MIC (Enterococcus faecalis [18]): 89.9 µM
C[C@]12C[C@H](c3ccoc3)OC(=O)[C@@H]1[C@H](O)C[C@@]13COC(=O)C1=CC=C[C@H]32																					IC50 [1]: 53.5 µg/mL (≈ 150 µM)
C[C@]12C[C@H](c3ccoc3)OC(=O)[C@@H]1[C@H](O)C[C@]13COC(=O)C1=CC=C[C@@H]32	inactive	359 µM (≈ 128 µg/mL)	inactive	> 128 µg/mL	> 128 µg/mL	> 128 µg/mL	> 128 µg/mL	inactive	> 128 µg/mL	inactive	> 128 µg/mL	> 128 µg/mL	inactive	> 128 µg/mL	359 µM	inactive	> 128 µg/mL	> 128 µg/mL	> 128 µg/mL	> 128 µg/mL	MIC (Enterococcus faecalis [17]): > 128 µg/mL; MIC (Enterococcus faecalis [18]): > 128 µg/mL
CC(C)c1cc2c(c(O)c1O)[C@@]13CCCC(C)(C)[C@@H]1[C@H](OC3=O)C2=O	inactive	186 µM (≈ 64.1 µg/mL)	inactive	93 µM	> 128 µg/mL	> 128 µg/mL	> 128 µg/mL	inactive	93 µM	inactive	> 128 µg/mL	> 128 µg/mL	inactive	> 128 µg/mL	93 µM	inactive	186 µM	> 128 µg/mL	> 128 µg/mL	186 µM	MIC (Enterococcus faecalis [17]): 186 µM; MIC (Enterococcus faecalis [18]): 93 µM
O=C1OCC=C1[C@H]1CCc2ccc3c(c2C1)[C@H](c1ccoc1)OC3=O	inactive	381 µM (≈ 128 µg/mL)	inactive	381 µM	> 128 µg/mL	> 128 µg/mL	> 128 µg/mL	inactive	> 128 µg/mL	inactive	> 128 µg/mL	> 128 µg/mL	inactive	> 128 µg/mL	381 µM	inactive	> 128 µg/mL	> 128 µg/mL	> 128 µg/mL	381 µM	MIC (Enterococcus faecalis [17]): > 128 µg/mL; MIC (Enterococcus faecalis [18]): > 128 µg/mL
C[C@]12C[C@H](c3ccoc3)OC(=O)[C@]1(O)[C@H](O)C[C@@]13COC(=O)C1=CCC[C@@H]32	inactive	171 µM (≈ 64.1 µg/mL)	inactive	342 µM	> 128 µg/mL	> 128 µg/mL	> 128 µg/mL	inactive	342 µM	inactive	> 128 µg/mL	> 128 µg/mL	inactive	> 128 µg/mL	171 µM	inactive	171 µM	> 128 µg/mL	> 128 µg/mL	342 µM	MIC (Enterococcus faecalis [17]): 171 µM; MIC (Enterococcus faecalis [18]): 85.5 µM
